Data set [1] concerns Staphylococcus aureus. In words: Antibacterial activity against methicillin-resistant Staphylococcus aureus 1094. It is filed as functional.
The test system of data set [2] is Staphylococcus aureus. In words: Antibacterial activity against methicillin-resistant Staphylococcus aureus 1234558336. It is filed as functional.
Data set [3] concerns Staphylococcus aureus. In words: Antibacterial activity against methicillin-resistant Staphylococcus aureus 1234549404. The class given is functional.
The subject of data set [4] is Staphylococcus aureus. The experiment in a line: Antibacterial activity against methicillin-resistant Staphylococcus aureus 1234547263. It is filed as functional.
Data set [5] deals with Staphylococcus aureus. In words: Antibacterial activity against methicillin-resistant Staphylococcus aureus 1234544081. It is filed as functional.
For data set [6], the system named is Staphylococcus aureus. In words: Antibacterial activity against methicillin-resistant Staphylococcus aureus 1234522733. The class given is functional.
In data set [7] the test system is Staphylococcus aureus. In words: Antibacterial activity against methicillin-resistant Staphylococcus aureus 1234543349. It is filed as functional.
For data set [8], the system named is Staphylococcus aureus. In words: Antibacterial activity against Staphylococcus aureus ATCC 25923. The class given is functional.
Data set [9] deals with Enterococcus faecium. In words: Antibacterial activity against vancomycin-resistant Enterococcus faecium 1644. The class given is functional.
The subject of data set [10] is Enterococcus faecium. In words: Antibacterial activity against vancomycin-resistant Enterococcus faecium B42762. The class given is functional.
Data set [11] deals with Enterococcus faecium. In words: Antibacterial activity against Enterococcus faecium ATCC 19434. It is filed as functional.
Data set [12] has as its system Enterococcus faecalis. The experiment in a line: Antibacterial activity against vancomycin-resistant Enterococcus faecalis F118. It is filed as functional.
Data set [13] deals with Enterococcus faecalis. In words: Antibacterial activity against vancomycin-resistant Enterococcus faecalis 700802. The class given is functional.
The test system of data set [14] is Enterococcus faecalis. The experiment in a line: Antibacterial activity against vancomycin-resistant Enterococcus faecalis 51299. The class given is functional.
Data set [15] relates to Enterococcus faecalis. The experiment in a line: Antibacterial activity against vancomycin-resistant Enterococcus faecalis ATCC 51575. The class given is functional.
Data set [16] concerns Enterococcus faecalis. In words: Antibacterial activity against Enterococcus faecalis ATCC 29212. The class given is functional.
The subject of the next data set is Bacillus licheniformis. The experiment in a line: Antibacterial activity against Bacillus licheniformis ATCC 14580. It is filed as functional.
Data set [17] deals with Bacillus anthracis. In words: Antibacterial activity against Bacillus anthracis Sterne. The class given is functional.
Another data set concerns Bacillus thuringiensis. In words: Antibacterial activity against Bacillus thuringiensis ATCC 10792. It is filed as functional.
The test system of a further data set is Bacillus subtilis. In words: Antibacterial activity against Bacillus subtilis BD54. The class given is functional.
The subject of data set [18] is Staphylococcus aureus. In words: Inhibition of Staphylococcus aureus ATCC 25923 single-strand DNA stimulated ATPase activity of replicative DnaB helicase at 50 uM by FRET assay.
The next data set relates to HeLa. In words: Cytotoxicity against human HeLa cells by MTS assay. The class given is cell-based. On the technique in general: Tetrazolium dyes change colour on reduction, which living cells bring about.
The subject of data set [19] is Staphylococcus aureus. The experiment in a line: Antibacterial activity against Staphylococcus aureus ATCC 25923 by broth microdilution method. It is filed as functional. (Dilution methods test growth across graded concentrations, often in twofold steps.)
The test system of data set [20] is Bacillus anthracis. The experiment in a line: Antibacterial activity against Bacillus anthracis by broth microdilution method. It is filed as functional.
A short description of data set [21]: Inhibition of Staphylococcus aureus ATCC 25923 replicative DnaB helicase-mediated ATP-dependent dissociation of Hel-5'FAM:Hel-3'BHQ by FRET assay. The procedure, abridged: (§1)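 Unwinding was read by FRET as helicase-driven, ATP-dependent dissociation of annealed Hel-5′FAM and Hel-3′BHQ oligonucleotides, one fluorescent and the other quencher-labelled. The replicative helicases were prepared as described earlier.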

A further data set concerns the target T1, Replicative DNA helicase (Bacillus anthracis, UniProt A0A6L8Q2B7).
T1 sequence (A0A6L8Q2B7 whole entry): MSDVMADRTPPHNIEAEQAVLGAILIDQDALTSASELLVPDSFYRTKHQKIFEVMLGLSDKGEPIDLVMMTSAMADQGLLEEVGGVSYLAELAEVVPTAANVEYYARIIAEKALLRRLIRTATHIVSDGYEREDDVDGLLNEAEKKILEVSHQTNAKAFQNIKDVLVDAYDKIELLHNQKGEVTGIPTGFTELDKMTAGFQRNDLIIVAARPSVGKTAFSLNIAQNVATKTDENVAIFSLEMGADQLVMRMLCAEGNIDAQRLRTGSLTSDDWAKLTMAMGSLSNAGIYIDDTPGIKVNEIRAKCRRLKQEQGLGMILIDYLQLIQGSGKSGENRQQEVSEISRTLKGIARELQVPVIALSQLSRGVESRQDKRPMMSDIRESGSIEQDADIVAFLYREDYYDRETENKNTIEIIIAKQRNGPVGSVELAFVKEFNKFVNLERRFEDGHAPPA
In words: Inhibition of Bacillus anthracis Sterne 34F2 replicative DNA helicase-mediated ATP-dependent dissociation of Hel-5'FAM:Hel-3'BHQ by FRET assay. On the set-up: species or system Bacillus anthracis str. Sterne. A digest of the protocol: as §1

In data set [22] the test system is Staphylococcus aureus. In words: Ratio of MIC for Staphylococcus aureus ATCC 25923 in presence of reserpine to MIC for Staphylococcus aureus ATCC 25923 in absence of reserpine. It is filed as functional.
Data set [23] is described as follows: Selectivity index, ratio of CC50 for human HeLa cells to MIC for Bacillus anthracis. It is filed as functional. The procedure, abridged: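 Selectivity index is HeLa CC50 (MTS assay) divided by the bacterial MIC.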
The test system of data set [24] is Staphylococcus aureus. The experiment in a line: Antibacterial activity against Staphylococcus aureus ATCC 25923 by broth microdilution method in presence of reserpine. The class given is functional.
Data set [25] can be described thus: Selectivity index, ratio of CC50 for human HeLa cells to MIC for Staphylococcus aureus ATCC 25923 in presence of reserpine. It is filed as functional.
The subject of data set [26] is Staphylococcus aureus. The experiment in a line: Antibacterial activity against Staphylococcus aureus ATCC 25923 assessed as re-growth at MIC after 24 hrs. The class given is functional, organism-based. The procedure, abridged:
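At set times up to 24 h, aliquots were diluted and spread on inhibitor-free LB agar to count viable CFU.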

Data set [27] is described as follows: Inhibition of Staphylococcus aureus ATCC 25923 replicative DnaB helicase using 0.1875 to 3 mM ATP as substrate assessed as DNA duplex strand-unwinding by FRET assay. The procedure, abridged: (§2)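 S. aureus helicase FRET unwinding assay run with varied DNA duplex or ATP concentrations, in triplicate. RFU/min slopes were normalized to the uninhibited control, and IC50 came from four-parameter nonlinear fits.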

The nature of data set [28]: Inhibition of Staphylococcus aureus ATCC 25923 replicative DnaB helicase using 3.3 to 90 nM Hel-5'FAM:Hel-3'BHQ as substrate assessed as DNA duplex strand-unwinding by FRET assay. The procedure, abridged: as §2

SMILES strings stand for the structures. In brackets after ≈: the same amount, converted by molar mass. Activity calls are given as the source filed them.

Turning to `Cc1c(CCC(=O)O)c(=O)oc2c(C)c(OCc3ccc(-c4ccc(Cl)cc4)cc3)ccc12`, the MIC with Staphylococcus aureus [1] stood at 2.1 µg/mL (≈ 4.54 µM); with Staphylococcus aureus [2], 1.04 µg/mL (≈ 2.25 µM); against Staphylococcus aureus [3] it was 0.52 µg/mL (≈ 1.12 µM); against Staphylococcus aureus [4], 0.65 µg/mL (≈ 1.4 µM); against Staphylococcus aureus [5], 0.65 µg/mL (≈ 1.4 µM); in the data set with Staphylococcus aureus [6], 0.78 µg/mL (≈ 1.68 µM). Moreover, the MIC amounted to 1.56 µg/mL (≈ 3.37 µM) in the data set on Staphylococcus aureus [7]; 0.78 µg/mL (≈ 1.68 µM) against Staphylococcus aureus [8]; 10.4 µg/mL (≈ 22.5 µM) in the data set with Enterococcus faecium [9]; 9.4 µg/mL (≈ 20.3 µM) in the data set on Enterococcus faecium [10]; 12.5 µg/mL (≈ 27 µM) in the data set on Enterococcus faecium [11]; 3.6 µg/mL (≈ 7.78 µM) against Enterococcus faecalis [12]. Also, the MIC stood at 16.7 µg/mL (≈ 36.1 µM) in the data set on Enterococcus faecalis [13]; 4.2 µg/mL (≈ 9.07 µM) in the data set with Enterococcus faecalis [14]; 25 µg/mL (≈ 54 µM) in the data set with Enterococcus faecalis [15]; 6.3 µg/mL (≈ 13.6 µM) against Enterococcus faecalis [16]; 0.098 µg/mL (≈ 0.212 µM) in the data set on Bacillus licheniformis; 0.17 µg/mL (≈ 0.367 µM) in the data set on Bacillus anthracis [17]. For the same compound, the MIC with Bacillus thuringiensis stood at 0.52 µg/mL (≈ 1.12 µM); against Bacillus subtilis, 3.1 µg/mL (≈ 6.7 µM); against Staphylococcus aureus [19], 1.25 µM (≈ 0.579 µg/mL); against Bacillus anthracis [20], 0.625 µM (≈ 0.289 µg/mL). The inhibition in the data set on Staphylococcus aureus [18] is 8%. In addition, half-maximal cytotoxicity in the data set on HeLa (CC50) was put at 25 µM. The IC50 in [21] is 1 µM; against Replicative DNA helicase, 1.5 µM.
Regarding `Cc1c(CCC(=O)O)c(=O)oc2c(C)c(OCc3ccc(-c4ccc(C(F)(F)F)cc4)cc3)ccc12`, the Ratio with Staphylococcus aureus [22] is on record as 8. In the data set with HeLa, this compound came in with a CC50 of 20.3 µM. Further, the figures for the “Selectivity Index” value in data set [23] and in data set [25] were greater than 25.4 and 3.2, respectively. The MIC in the data set on Staphylococcus aureus [24] is 6.3 µM; in the data set on Staphylococcus aureus [19], 50 µM (≈ 24.8 µg/mL); against Bacillus anthracis [20], less than 0.8 µM. Further, the IC50 in data set [21] is 3.3 µM; against Replicative DNA helicase, 6.1 µM.
In the case of `Cc1c(CCC(=O)O)c(=O)oc2c(C)c(OCc3ccc(-c4ccccc4)cc3)ccc12`, the MIC was 12.5 µg/mL (≈ 29.2 µM) against Staphylococcus aureus [1]; 3.1 µg/mL (≈ 7.23 µM) in the data set on Staphylococcus aureus [2]; 1.56 µg/mL (≈ 3.64 µM) against Staphylococcus aureus [3]; 2.1 µg/mL (≈ 4.9 µM) in the data set with Staphylococcus aureus [4]; 1.56 µg/mL (≈ 3.64 µM) in the data set with Staphylococcus aureus [5]; 2.6 µg/mL (≈ 6.07 µM) against Staphylococcus aureus [6]. For the same compound, the MIC in the data set with Staphylococcus aureus [7] is 4.2 µg/mL (≈ 9.8 µM); in the data set with Staphylococcus aureus [8] it was 1.56 µg/mL (≈ 3.64 µM); against Enterococcus faecium [9] it was 2.1 µg/mL (≈ 4.9 µM); with Enterococcus faecium [10], 14.6 µg/mL (≈ 34.1 µM); against Enterococcus faecium [11] it was 2.6 µg/mL (≈ 6.07 µM); against Enterococcus faecalis [12], 16.7 µg/mL (≈ 39 µM). Also, the MIC is greater than 25 µg/mL against Enterococcus faecalis [13]; 18.8 µg/mL (≈ 43.9 µM) with Enterococcus faecalis [14]; greater than 25 µg/mL in the data set with Enterococcus faecalis [15]; 5.2 µg/mL (≈ 12.1 µM) against Enterococcus faecalis [16]; 0.39 µg/mL (≈ 0.91 µM) with Bacillus licheniformis; 0.52 µg/mL (≈ 1.21 µM) against Bacillus anthracis [17]. Further, the MIC turned out to be 0.65 µg/mL (≈ 1.52 µM) in the data set on Bacillus thuringiensis, 2.5 µM (≈ 1.07 µg/mL) with Staphylococcus aureus [19] and 1.25 µM (≈ 0.536 µg/mL) in the data set with Bacillus anthracis [20]. Further, the result with Staphylococcus aureus [26] was Active. This compound also showed an inhibition in the data set with Staphylococcus aureus [18] of 6%. The IC50 in data set [27] is 1.5 µM; in data set [28], 1.8 µM; in data set [21], 2 µM; against Replicative DNA helicase, 3 µM. The CC50 with HeLa was 82 µM.

What is called MIC is the smallest concentration in the dilution series that meets the test's criterion for growth inhibition. By inhibition is commonly meant how much of the control response was suppressed. What is called CC50 is the concentration that lowers cell viability or growth by half. A high value points to lower toxicity to the cells. The term IC50 denotes the concentration that inhibits the measured activity by half.
